Measured values published in PubChem BioAssay AID1216 (Sanford-Burnham Center for Chemical Genomics, 2008).
Among all 190,000 compounds or so, about 660 (0.35%) were called active. This is one part of a sample in which actives are shown more often than they occur. Values without a mark were called inactive.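 The calls were made as follows: active = activation factor of 2 or more at 20 µM; inactive = the rest.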

molecular target: Mannose-6-phosphate isomerase (Homo sapiens) (UniProt P34949); assay: human PMI activators, high substrate, primary screen, biochemical, fluorescence intensity, near-saturating mannose 6-phosphate (AID 1216); conditions: coupled PMI enzyme assay, resazurin fluorescence, 20 min; at 20 µM; stronger effect = higher value
In short: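 Material: human phosphomannose isomerase with PGI, G6PDH, diaphorase coupling enzymes; amount: PMI at 15 ng/mL final; also added: Mannose-6-phosphate 1.0 mM (near-saturating) plus 0.22 mM NADP+; incubation: enzyme reaction with compound 20 min at room temperature; signal: resorufin fluorescence (Ex 544/Em 590 nm) from resazurin via diaphorase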

Chain of Mannose-6-phosphate isomerase (Homo sapiens) (P34949 whole entry, looked up): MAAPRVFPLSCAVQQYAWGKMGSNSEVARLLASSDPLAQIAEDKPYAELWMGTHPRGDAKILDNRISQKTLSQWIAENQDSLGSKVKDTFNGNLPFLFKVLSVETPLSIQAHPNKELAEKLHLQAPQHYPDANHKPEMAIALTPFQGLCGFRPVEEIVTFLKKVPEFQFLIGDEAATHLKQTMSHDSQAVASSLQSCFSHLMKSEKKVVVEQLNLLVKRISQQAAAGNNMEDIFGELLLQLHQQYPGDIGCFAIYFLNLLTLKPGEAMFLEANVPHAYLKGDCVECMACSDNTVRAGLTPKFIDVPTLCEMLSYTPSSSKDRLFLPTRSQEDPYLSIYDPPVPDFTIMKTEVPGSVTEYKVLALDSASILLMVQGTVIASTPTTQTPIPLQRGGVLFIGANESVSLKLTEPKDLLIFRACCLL

Row | SMILES | activation factor
1 | O=C(CSC1c2ccccc2-c2ccccc21)N/N=C/c1ccccc1 | 0.9
2 | Cc1ccc2c(c1)=C/C(=C\c1c(O)[nH]c(=O)[nH]c1=O)C(=O)N=2 | 0.5
3 | COc1ccccc1N=Nc1c(O)[nH]c(=S)[nH]c1=O | 0.9
4 | Cc1cccc(OP(=O)(Oc2cccc(C)c2)OC(c2ccccc2)C(F)(F)F)c1 (stereo not given) | 0.9
5 | O=C1N=c2ccccc2=C/C1=C\c1c(O)[nH]c(=S)[nH]c1=O | 2.1 (active)
